Measured values from ChEMBL document CHEMBL4699431, “Design and synthesis of substituted (1-(benzyl)-1H-1,2,3-triazol-4-yl)(piperazin-1-yl)methanone conjugates: study on their apoptosis inducing ability and tubulin polymerization inhibition” (RSC Med Chem, 2020).

How the values were obtained:
Format in all cases: functional, cell-based
[1] = system: BT-474; experiment: Cytotoxicity against human BT-474 cells assessed as reduction in cell viability incubated for 48 hrs by MTT assay; conditions: BT-474, 48 h
Summary of the method: (§1)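 Cells plated at 3000-4500 per well and treated after 24 h. DMSO stocks (20 mM) were diluted in medium to final DMSO <0.1%, twofold series […], 48 h. MTT (0.5 mg/mL) was added for 4 h, formazan dissolved in DMSO, absorbance read at 570 nm.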

[2] = system: HeLa; experiment: Cytotoxicity against human HeLa cells assessed as reduction in cell viability incubated for 48 hrs by MTT assay; summary of the method: as §1
[3] = system: MCF7; experiment: Cytotoxicity against human MCF-7 cells assessed as reduction in cell viability incubated for 48 hrs by MTT assay; conditions: MCF7, 48 h; summary of the method: as §1
[4] = system: NCI-H460; experiment: Cytotoxicity against human NCI-H460 cells assessed as reduction in cell viability incubated for 48 hrs by MTT assay; conditions: NCI-H460, 48 h; summary of the method: as §1
[5] = system: HaCaT; experiment: Cytotoxicity against human HaCaT cells assessed as reduction in cell viability incubated for 48 hrs by MTT assay; summary of the method: as §1

SMILES	IC50 [1] [µM]	IC50 [2] [µM]	IC50 [3] [µM]	IC50 [4] [µM]	IC50 [5] [µM]
Cc1ccc(S(=O)(=O)N2CCN(C(=O)c3cn(Cc4ccccc4)nn3)CC2)cc1	> 30	> 30	> 30	> 30	> 30
CC(C)(C)c1ccc(S(=O)(=O)N2CCN(C(=O)c3cn(Cc4cccc(Oc5ccccc5)c4)nn3)CC2)cc1	3.89	3.7	3.28	5.05	4.34
O=C(c1cn(Cc2ccccc2)nn1)N1CCN(S(=O)(=O)c2ccccc2)CC1	> 30	> 30	> 30	> 30	> 30
COc1ccc(S(=O)(=O)N2CCN(C(=O)c3cn(Cc4cccc(Oc5ccccc5)c4)nn3)CC2)cc1	5.13	3.72	2.2	8.2	2.59
COc1cccc(Cn2cc(C(=O)N3CCN(S(=O)(=O)c4ccccc4)CC3)nn2)c1	> 30	> 30	> 30	> 30	> 30
O=C(c1cn(Cc2ccccc2)nn1)N1CCN(S(=O)(=O)c2ccc(Cl)cc2)CC1	> 30	> 30	> 30	> 30	> 30
Cc1ccc(S(=O)(=O)N2CCN(C(=O)c3cn(Cc4cccc(Oc5ccccc5)c4)nn3)CC2)cc1	> 30	> 30	> 30	> 30	> 30
COc1ccc(S(=O)(=O)N2CCN(C(=O)c3cn(Cc4ccc(I)cc4)nn3)CC2)cc1	> 30	> 30	> 30	> 30	> 30
COc1cccc(Cn2cc(C(=O)N3CCN(S(=O)(=O)c4ccc(Cl)cc4)CC3)nn2)c1	> 30	> 30	> 30	> 30	> 30
O=C(c1cn(Cc2cccc(Oc3ccccc3)c2)nn1)N1CCN(S(=O)(=O)c2ccccc2)CC1	> 30	> 30	> 30	> 30	> 30
O=C(c1cn(Cc2ccc(I)cc2)nn1)N1CCN(S(=O)(=O)c2ccc(Br)cc2)CC1	2.33	6.52	2.73	3.55	2.48
O=C(c1cn(Cc2cccc(Oc3ccccc3)c2)nn1)N1CCN(S(=O)(=O)c2ccc(Cl)cc2)CC1	1.96	8.61	4.41	5.68	2.96
O=C(c1cn(Cc2ccc(I)cc2)nn1)N1CCN(S(=O)(=O)c2ccc(Cl)cc2)CC1	4.96	5.74	1.34	2.25	2.22
O=C(c1cn(Cc2ccc(F)cc2)nn1)N1CCN(S(=O)(=O)c2ccc(Cl)cc2)CC1	> 30	> 30	> 30	> 30	> 30
O=C(c1cn(Cc2ccc(I)cc2)nn1)N1CCN(S(=O)(=O)c2ccccc2)CC1	> 30	> 30	> 30	> 30	> 30
COc1ccc(S(=O)(=O)N2CCN(C(=O)c3cn(Cc4ccc(F)cc4)nn3)CC2)cc1	> 30	> 30	> 30	> 30	> 30
COC(=O)Nc1nc2cc(C(=O)c3cccs3)ccc2[nH]1 [NOCODAZOLE]	0.87	–	1.76	2.29	1.19
Cc1ccc(S(=O)(=O)N2CCN(C(=O)c3cn(Cc4ccc(I)cc4)nn3)CC2)cc1	> 30	> 30	> 30	> 30	> 30
Cc1ccc(S(=O)(=O)N2CCN(C(=O)c3cn(Cc4ccc(F)cc4)nn3)CC2)cc1	> 30	> 30	> 30	> 30	> 30
COc1ccc(S(=O)(=O)N2CCN(C(=O)c3cn(Cc4cccc(OC)c4)nn3)CC2)cc1	> 30	> 30	> 30	> 30	> 30
CC(C)(C)c1ccc(S(=O)(=O)N2CCN(C(=O)c3cn(Cc4ccc(I)cc4)nn3)CC2)cc1	1.21	3.58	3.06	1.42	2.06
O=C(c1cn(Cc2ccc(F)cc2)nn1)N1CCN(S(=O)(=O)c2ccccc2)CC1	> 30	> 30	> 30	> 30	> 30
O=C(c1cn(Cc2ccc(F)cc2)nn1)N1CCN(S(=O)(=O)c2ccc(Br)cc2)CC1	> 30	> 30	> 30	> 30	> 30
COc1cccc(Cn2cc(C(=O)N3CCN(S(=O)(=O)c4ccc(Br)cc4)CC3)nn2)c1	> 30	> 30	> 30	> 30	> 30
COc1cccc(Cn2cc(C(=O)N3CCN(S(=O)(=O)c4ccc(C(C)(C)C)cc4)CC3)nn2)c1	> 30	> 30	> 30	> 30	> 30
CC(C)(C)c1ccc(S(=O)(=O)N2CCN(C(=O)c3cn(Cc4ccc(F)cc4)nn3)CC2)cc1	> 30	> 30	> 30	> 30	> 30
CC(C)(C)c1ccc(S(=O)(=O)N2CCN(C(=O)c3cn(Cc4ccccc4)nn3)CC2)cc1	> 30	> 30	> 30	> 30	> 30
COc1ccc(S(=O)(=O)N2CCN(C(=O)c3cn(Cc4ccccc4)nn3)CC2)cc1	> 30	> 30	> 30	> 30	> 30
O=C(c1cn(Cc2ccccc2)nn1)N1CCN(S(=O)(=O)c2ccc(Br)cc2)CC1	> 30	> 30	> 30	> 30	> 30
